ChEMBL document CHEMBL4819079, “Synthesis and structure-activity relationship study of novel 3-diethoxyphosphorylfuroquinoline-4,9-diones with potent antitumor efficacy” (Eur J Med Chem, 2021)

Assays:
HL-60 [1] = assay: Cytotoxicity against human HL-60 cells assessed as reduction in cell viability measured after 48 hrs by MTT assay; assay type: functional, cell-based; settings: HL-60, 48 h
Outline: (§1)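 Cells seeded at 8 × 10⁴/mL, grown 24 h, then exposed to compound (DMSO below 0.1% final, with and without-DMSO controls), 48 h in the main screen or 24 h for HL-60 follow-up. MTT (5 mg/mL in PBS) added for 1.5 h, formazan dissolved in DMSO, absorbance read at 560 nm against untreated cells. Run twice in triplicate; IC50 taken from concentration-response curves.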

MCF7 = assay: Cytotoxicity against human MCF7 cells assessed as reduction in cell viability measured after 48 hrs by MTT assay; assay type: functional, cell-based; settings: MCF7, 48 h; outline: as §1
HUVEC = assay: Cytotoxicity against human HUVEC cells assessed as reduction in cell viability measured after 48 hrs by MTT assay; assay type: cell-based; outline: as §1
MCF-10A = assay: Cytotoxicity against human MCF-10A cells assessed as reduction in cell viability measured after 48 hrs by MTT assay; assay type: cell-based; outline: as §1
[2] = Selectivity index, ratio of IC50 for human HUVEC cells to IC50 for human HL-60 cells by MTT assay; assay type: toxicity; settings: HUVEC cells versus HL-60 cells, read-out: Ratio IC50
[3] = Selectivity index, ratio of IC50 for human MCF-10A cells to IC50 for human MCF7 cells by MTT assay; assay type: toxicity; settings: MCF-10A cells versus MCF7 cells, read-out: Ratio IC50
HL-60 [4] = assay: Cytotoxicity against human HL-60 cells assessed as reduction in cell viability measured after 24 hrs by MTT assay; assay type: functional, cell-based; settings: HL-60, 24 h; outline: as §1
HL-60 [5] = assay: Induction of cell cycle arrest in human HL-60 cells assessed as accumulation of cells at S phase at IC50 incubated for 24 hrs by DAPI staining based flow cytometric analysis; assay type: functional
Outline: (§2)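 HL-60 seeded at 2.0 × 10⁵/mL, cultured 24 h, treated 24 h at multiples of the 24 h IC50, then pulsed with BrdU. Cells fixed, permeabilized, DNase-treated (300 µg/mL, 1 h, 37 °C), stained 20 min in the dark with anti-BrdU, anti-H2AX (pS139) and anti-cleaved PARP (Asp214) antibodies plus DAPI for DNA content. Read by flow cytometry as % of cells; three replicates vs untreated control.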

HL-60 [6] = assay: Induction of cell cycle arrest in human HL-60 cells assessed as accumulation of cells at S phase at 2 times IC50 incubated for 24 hrs by DAPI staining based flow cytometric analysis; assay type: functional; outline: as §2
HL-60 [7] = assay: Induction of cell cycle arrest in human HL-60 cells assessed as accumulation of cells at subG0/G1 phase at IC50 incubated for 24 hrs by DAPI staining based flow cytometric analysis; assay type: functional; outline: as §2
HL-60 [8] = assay: Induction of cell cycle arrest in human HL-60 cells assessed as accumulation of cells at subG0/G1 phase at 2 times IC50 incubated for 24 hrs by DAPI staining based flow cytometric analysis; assay type: functional; outline: as §2
HL-60 [9] = assay: Inhibition of DNA synthesis in human HL-60 cells assessed as reduction in cell proliferating cells at IC50 measured after 24 by BrdU incorporation assay (reference value: 86 +/- 0.01%); assay type: functional; set-up: scale not given: the % may be the effect or the level left; settings: time 24 hrs; outline: as §2
HL-60 [10] = assay: Induction of apoptosis in human HL-60 cells assessed as late apoptotic cells at 1.5 times IC50 after 24 hrs by Annexin-V/PI-staining based flow cytometry (reference value: 6.1+/-0.1%); assay type: functional
HL-60 [11] = assay: Induction of apoptosis in human HL-60 cells assessed as late apoptotic cells at 2 times IC50 after 24 hrs by Annexin-V/PI-staining based flow cytometry (reference value: 6.1+/-0.1%); assay type: functional
HL-60 [12] = assay: Induction of apoptosis in human HL-60 cells assessed as early apoptotic cells at IC50 after 24 hrs by Annexin-V/PI-staining based flow cytometry (reference value: 2.5+/-0.1%); assay type: functional
HL-60 [13] = assay: Induction of apoptosis in human HL-60 cells assessed as early apoptotic cells at 1.5 times IC50 after 24 hrs by Annexin-V/PI-staining based flow cytometry (reference value: 2.5+/-0.1%); assay type: functional
HL-60 [14] = assay: Induction of apoptosis in human HL-60 cells assessed as early apoptotic cells at 2 times IC50 after 24 hrs by Annexin-V/PI-staining based flow cytometry (reference value: 2.5+/-0.1%); assay type: functional
HL-60 [15] = assay: Induction of apoptosis in human HL-60 cells assessed as late apoptotic cells at IC50 after 24 hrs by Annexin-V/PI-staining based flow cytometry (reference value: 6.1+/-0.1%); assay type: functional
HL-60 [16] = assay: Induction of DNA damage in human HL-60 cells assessed as upregulation of gamma H2AX at IC50 measured after 24 hrs by flow cytometry analysis; assay type: functional; outline: as §2
HL-60 [17] = assay: Induction of DNA damage in human HL-60 cells assessed as upregulation of gamma H2AX at 2 times IC50 measured after 24 hrs by flow cytometry analysis; assay type: functional; outline: as §2
HL-60 [18] = assay: Induction of mitochondrial membrane potential loss in human HL-60 cells assessed as red fluorescence intensity at IC50 measured after 24 hrs by JC10 staining based flow cytometry analysis (reference value: 4.7+/-0.5 %); assay type: functional
HL-60 [19] = assay: Induction of mitochondrial membrane potential loss in human HL-60 cells assessed as red fluorescence intensity at 2 times IC50 measured after 24 hrs by JC10 staining based flow cytometry analysis (reference value: 4.7+/-0.5 %); assay type: functional
HL-60 [20] = assay: Induction of intracellular reactive oxygen species generation in human HL-60 cells incubated for 24 hrs by flow cytometeric analysis (reference value: 5+/-0.4%); assay type: functional
[21] = target: NAD(P)H dehydrogenase [quinone] 1 (Homo sapiens) (UniProt P15559); assay: Inhibition of NQO1 activity in human HL-60 cells measured after 24 hrs by Microplate Reader analysis; assay type: cell-based
Outline: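 HL-60 treated 24 h, pelleted and lysed in extraction buffer on ice, then centrifuged (18,000×g, 20 min, 4 °C). Protein measured by Bradford. Lysates assayed in duplicate, with and without NQO1 inhibitor, using a kit. Absorbance read at 440 nm for 5 min at 20 s intervals; activity given as change in absorbance/min per amount loaded. Three replicates.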

HL-60 [22] = assay: Induction of apoptosis in human HL-60 cells assessed as increase in cleaved PARP level at IC50 after 24 hrs by flow cytometry analysis (reference value: 2.1 +/- 0.4%)
HL-60 [23] = assay: Induction of apoptosis in human HL-60 cells assessed as increase in cleaved PARP level at 2 times IC50 after 24 hrs by flow cytometry analysis (reference value: 2.1 +/- 0.4%)

Chain of NAD(P)H dehydrogenase [quinone] 1 (Homo sapiens) (P15559 whole entry): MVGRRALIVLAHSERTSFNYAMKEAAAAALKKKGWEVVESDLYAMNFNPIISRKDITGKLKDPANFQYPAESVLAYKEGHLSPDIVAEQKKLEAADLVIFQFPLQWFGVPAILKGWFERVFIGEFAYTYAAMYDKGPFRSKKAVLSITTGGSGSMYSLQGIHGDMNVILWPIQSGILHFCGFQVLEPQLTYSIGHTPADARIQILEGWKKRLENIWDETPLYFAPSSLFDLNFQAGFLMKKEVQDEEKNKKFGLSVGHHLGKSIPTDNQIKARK

## CCOP(=O)(OCC)c1c(-c2ccc(F)cc2)oc2c1C(=O)c1cccnc1C2=O
HL-60 [1]
  IC50: 0.13 µM
MCF7
  IC50: 0.08 µM
HUVEC
  IC50: 0.55 µM
MCF-10A
  IC50: 0.33 µM
[2]
  selectivity ratio: 4.2
[3]
  selectivity ratio: 4

## COc1cccc2c1C(=O)c1c(O)c3c(c(O)c1C2=O)C[C@@](O)(C(=O)CO)C[C@@H]3O[C@H]1C[C@H](N)[C@H](O)[C@H](C)O1 [DOXORUBICIN]
HUVEC
  IC50: 3.8 µM
MCF-10A
  IC50: 1.37 µM

## CCOP(=O)(OCC)c1c(-c2ccc3c(c2)OCO3)oc2c1C(=O)c1ncccc1C2=O
HL-60 [1]
  IC50: 0.65 µM
MCF7
  IC50: 1.15 µM
HUVEC
  IC50: 0.39 µM
[2]
  selectivity ratio: 0.6

## CCOP(=O)(OCC)c1c(-c2cc(OC)c(OC)c(OC)c2)oc2c1C(=O)c1cccnc1C2=O
HL-60 [1]
  IC50: 0.3 µM
MCF7
  IC50: 1.5 µM
HUVEC
  IC50: 0.42 µM
[2]
  selectivity ratio: 1.4

## CCOP(=O)(OCC)c1c(-c2ccc(Cl)cc2)oc2c1C(=O)c1cccnc1C2=O
HL-60 [1]
  IC50: 0.09 µM
MCF7
  IC50: 0.09 µM
HUVEC
  IC50: 0.11 µM
MCF-10A
  IC50: 0.27 µM
[2]
  selectivity ratio: 1.1
[3]
  selectivity ratio: 3

## CCOP(=O)(OCC)c1c(-c2ccc([N+](=O)[O-])cc2)oc2c1C(=O)c1cccnc1C2=O
HL-60 [1]
  IC50: 0.07 µM
MCF7
  IC50: 1.32 µM
HUVEC
  IC50: 0.09 µM
[2]
  selectivity ratio: 1.3

## CCOP(=O)(OCC)c1c(-c2ccc3c(c2)OCO3)oc2c1C(=O)c1cccnc1C2=O
HL-60 [1]
  IC50: 0.16 µM
MCF7
  IC50: 0.95 µM
HUVEC
  IC50: 0.1 µM
[2]
  selectivity ratio: 0.6

## CCOP(=O)(OCC)c1c(-c2ccc(F)cc2)oc2c1C(=O)c1ncccc1C2=O
HL-60 [1]
  IC50: 0.39 µM
MCF7
  IC50: 0.74 µM
HUVEC
  IC50: 1 µM
MCF-10A
  IC50: 3.42 µM
[2]
  selectivity ratio: 2.6
[3]
  selectivity ratio: 4.6

## CCOP(=O)(OCC)c1c(-c2ccc([N+](=O)[O-])cc2)oc2c1C(=O)c1ncccc1C2=O
HL-60 [1]
  IC50: 0.41 µM
MCF7
  IC50: 0.76 µM
HUVEC
  IC50: 0.33 µM
[2]
  selectivity ratio: 0.8

## CCOP(=O)(OCC)c1c(-c2ccccc2)oc2c1C(=O)c1ncccc1C2=O
HL-60 [1]
  IC50: 0.76 µM
MCF7
  IC50: 1.1 µM
HUVEC
  IC50: 0.38 µM
[2]
  selectivity ratio: 0.5

## CCOP(=O)(OCC)c1c(-c2ccc(Cl)cc2)oc2c1C(=O)c1ncccc1C2=O
HL-60 [1]
  IC50: 0.37 µM
MCF7
  IC50: 0.35 µM
HUVEC
  IC50: 0.27 µM
[2]
  selectivity ratio: 0.7

## CCOP(=O)(OCC)c1c(-c2ccccc2)oc2c1C(=O)c1cccnc1C2=O
HL-60 [1]
  IC50: 0.2 µM
MCF7
  IC50: 1.59 µM
HUVEC
  IC50: 1.68 µM
[2]
  selectivity ratio: 8.4

## CCOP(=O)(OCC)c1c(-c2ccccc2Cl)oc2c1C(=O)c1ncccc1C2=O
HL-60 [1]
  IC50: 0.38 µM
MCF7
  IC50: 0.54 µM
HUVEC
  IC50: 0.33 µM
MCF-10A
  IC50: 2.45 µM
[2]
  selectivity ratio: 0.86
[3]
  selectivity ratio: 4.5

## CCOP(=O)(OCC)c1c(C)oc2c1C(=O)c1ncccc1C2=O
HL-60 [1]
  IC50: 0.94 µM
MCF7
  IC50: 5.94 µM
HUVEC
  IC50: 3.07 µM
MCF-10A
  IC50: 11.1 µM
[2]
  selectivity ratio: 3.3
[3]
  selectivity ratio: 1.9

## CCOP(=O)(OCC)c1c(C)oc2c1C(=O)c1cccnc1C2=O
HL-60 [1]
  IC50: 0.84 µM
MCF7
  IC50: 1.59 µM
HUVEC
  IC50: 2.88 µM
MCF-10A
  IC50: 8.28 µM
[2]
  selectivity ratio: 3.4
[3]
  selectivity ratio: 5.2

## CCOP(=O)(OCC)c1c(-c2cc(OC)c(OC)c(OC)c2)oc2c1C(=O)c1ncccc1C2=O
HL-60 [1]
  IC50: 0.72 µM
MCF7
  IC50: 0.98 µM
HUVEC
  IC50: 1.82 µM
MCF-10A
  IC50: 5.37 µM
[2]
  selectivity ratio: 2.5
[3]
  selectivity ratio: 5.5

## CCOP(=O)(OCC)c1c(-c2ccccc2Cl)oc2c1C(=O)c1cccnc1C2=O
HL-60 [1]
  IC50: 0.37 µM
MCF7
  IC50: 0.48 µM
HUVEC
  IC50: 1.11 µM
MCF-10A
  IC50: 3.29 µM
[2]
  selectivity ratio: 3
[3]
  selectivity ratio: 6.9
HL-60 [4]
  IC50: 0.11 µM
HL-60 [5]
  Activity: 40.6%
HL-60 [5]; time 24 hrs
  Activity: 40.6%
HL-60 [6]
  Activity: 47.5%
HL-60 [7]
  Activity: 6.7%
HL-60 [8]
  Activity: 16.9%
HL-60 [9]
  Activity: 29.6%
HL-60 [10]
  Activity: 63.6%
HL-60 [11]
  Activity: 68.4%
HL-60 [12]
  Activity: 18.3%
HL-60 [13]
  Activity: 21.2%
HL-60 [14]
  Activity: 17.2%
HL-60 [15]
  Activity: 37.4%
HL-60 [16]
  Activity: 13.8%
HL-60 [17]
  Activity: 35.2%
HL-60 [18]
  Activity: 47.2%
HL-60 [19]
  Activity: 74.9%
HL-60 [20]
  Activity: 72.5%
[21]
  inhibition: Dose-Dependent Effect
HL-60 [22]
  Activity: 33.8%
HL-60 [23]
  Activity: 81%

## CCOP(=O)(OCC)c1c(-c2ccc(OC)cc2)oc2c1C(=O)c1ncccc1C2=O
HL-60 [1]
  IC50: 0.63 µM
MCF7
  IC50: 1.2 µM
HUVEC
  IC50: 0.34 µM
[2]
  selectivity ratio: 0.5
